Assay results as given in the EternaBench riboswitch data.

Tested on: MS2 coat protein
Test: apparent Kd, MS2 coat protein; higher = weaker binding; RNA-MaP array; tryptophan 2.4 mM where present
Procedure, shortened: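 Stalled E. coli RNA polymerase produced the designs on Illumina sequencing-chip clusters. SNAP-549-labelled MS2 coat protein was added from 0.7 or 1.5 nM, doubling to 3 µM, without and then with constant ligand, in 100 mM Tris-HCl pH 7.5, 80 mM KCl, 4 mM MgCl2, BSA, DTT, yeast tRNA and Tween-20. The apparent Kd is the median of filtered per-cluster fits of green signal normalised to red-channel RNA signal and control-cluster median Fmax.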

[1] = designed as: OFF switch for tryptophan, no ligand
[2] = ligand present: tryptophan, designed as: OFF switch for tryptophan
[3] = designed as: ON switch for tryptophan, no ligand
[4] = ligand present: tryptophan, designed as: ON switch for tryptophan

| Sequence | apparent Kd [1] [nM] | apparent Kd [2] [nM] | apparent Kd [3] [nM] | apparent Kd [4] [nM] |
| --- | --- | --- | --- | --- |
| GAGUAGAGGACGGCCGCCACUGAACAUGAGGAUCACCCAUGUCGUGAUCCGUUACCUAAAGAAGAUAGGACCGGGUCAUGUACUC | 27.3 | 28.7 |  |  |
| UAAUCAGUGCCGGUUCUCGGAUCCUCAUGUCGAGGACCGGUACGGCCGCCACUCGGAACAUGAGGAUCACCCAUGUAAUAAUAAU | 97.3 | 92.7 |  |  |
| AACAUGAGGAUCACCCAUGUGUCCUCGAAACGAGGACCGGUACGGCCGCCACUCGAAGCAUGUUGACGAAAAGUCAGCAUGCAAA | 318 | 1060 |  |  |
| GGAGUAGAUGCGGCCGCCACUUUCUCAAGACACUACAUGAGGAUCACCCAUGUCCAUUCUACACUAAGGACCGGGCAUCCCAUGG |  |  | 54.3 | 39.5 |
| AGCGUGCAUAGGAAAACUAUGUACGCAAAUCGAGGACCGGUACGGCCGCCACUCGUCCUCAACAUGAGGAUCACCCAUGUAAUAA | 19.9 | 34.7 |  |  |
| UUCGUAUUGUCGGCCGCCACUGCAACAUGAGGAUCACCCAUGUAAGAAUGGUUGUAAAUAUAUUACAGGACCGGGACAAUAGUAA | 17.6 | 51.6 |  |  |
| CUUGGCUGUGCGGCCGCCACUGACUCAUCCUGCAUUACAUGAGGAUCACCCAUGUUGCGGCCUCCCAGGACCGGGCAUAGCCUGC |  |  | 390 | 91.3 |
| AAUUUAUGGUUCUUGAUGUAGUAUCUAUUUCGAGGACCGGUACGGCCGCCACUCGUAAAUUACAUGAGGAUCACCCAUGUUAGCU | 24.6 | 29.5 |  |  |
| AAUAAUAAGGCGGCCGCCACUACACAUGAGGAUCACCCAUGUCUCGCGGGCUUGCGUUGGGAAUGUAGGACCGGGCCAAUAAUAA | 24.3 | 18.3 |  |  |
| UAUCGUCAGACGGCCGCCACUAGAACAUGAGGAUCACCCAUGUAAGUGGCCGGUCUCCUCAUGACUAGGACCGGGUCUGACGAAU | 8.69 | 9.94 |  |  |
